Measured values as given in ChEMBL document CHEMBL4390648, “Chemical synthesis, crystal structure, versatile evaluation of their biological activities and molecular simulations of novel pyrithiobac derivatives” (Eur J Med Chem, 2019).
Converted amounts (≈) assume the structure as drawn. The source made the active and inactive calls. The calls are words filed in the database; no cut-off is given here.

Experiments:
[1] = system: Brassica rapa subsp. oleifera; assay: Herbicidal activity against Brassica campestris L assessed as inhibition of rape root growth at 100 mg/l root growth incubated for 48 hrs relative to control; type: functional
Method in brief: (§1)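 Rape seeds soaked in distilled water for 4 h, then placed on filter paper wetted with inhibitor solution, 15 seeds per 6-cm dish. Germinated in the dark at 28 °C for 48 h. Mean length of 10 roots per plate measured.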

[2] = system: Ceratobasidium cereale; assay: Antifungal activity against Rhizoctonia cerealis assessed as reduction in growth at 50 mg/l by mycelium growth rate method relative to control; type: functional
Method in brief: (§2)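 Mycelium growth rate method against S. sclerotiorum, P. capsici, P. piricola, R. cerealis, W. anthracnose and R. bakanae. Each compound tested at 50 mg/L, with chlorothalonil and PTB as controls. Relative inhibitory ratio (%) calculated from mycelial growth.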

[3] = system: Sclerotinia sclerotiorum; assay: Antifungal activity against Sclerotinia sclerotiorum assessed as reduction in growth at 50 mg/l by mycelium growth rate method relative to control; type: functional; method in brief: as §2
[4] = system: Tobacco mosaic virus; assay: Antiviral activity against Tobacco mosaic virus inoculated in Nicotiana tabacum leaves assessed as passivation by measuring local lesion numbers at 100 mg/l pre-incubated with virus for 30 mins followed by inoculation and measured up to 4 days; type: functional
Method in brief: (§3)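 Passivation assay: TMV mixed with an equal volume of compound solution for 30 min, then rubbed onto the left half of N. tabacum L. leaves. The right half received virus mixed with solvent as control. Local lesions counted 3–4 days after inoculation. Compounds tested at 500 or 100 mg/L.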

[5] = system: Candida albicans; assay: Antifungal activity against Candida albicans isolate g5 grown in YNB medium incubated for 24 hrs by microdilution method; type: functional; settings: isolate g5, 24 h
Method in brief: (§4)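 C. albicans standard strain SC5314 and clinical isolates g5 and 17# tested by broth microdilution in YNB or RPMI 1640 medium. Plates incubated at 35 °C for up to 72 h, with visual readings taken at 24 h. MIC taken as the lowest concentration preventing visible growth.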

[6] = system: Arabidopsis thaliana; assay: Inhibition of Arabidopsis thaliana AHAS catalytic subunit using pyruvate as substrate at 10 uM measured after 30 mins by colorimetric method relative to control
Method in brief: (§5)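 Colorimetric assay in 50 mM potassium phosphate pH 7.0 with 50 mM pyruvate, 1 mM thiamine diphosphate, 10 mM MgCl2 and 10 μM FAD. Incubated 30 min at 37 °C for plant AHAS and 30 °C for fungal AHAS. Acetolactate formed was then quantified.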

[7] = system: Tobacco mosaic virus; assay: Antiviral activity against Tobacco mosaic virus inoculated in Nicotiana tabacum leaves assessed as passivation by measuring local lesion numbers at 500 mg/l pre-incubated with virus for 30 mins followed by inoculation and measured up to 4 days; type: functional; method in brief: as §3
[8] = system: Candida albicans; assay: Inhibition of Candida albicans AHAS catalytic subunit at 100 uM using pyruvate as substrate measured after 30 mins by colorimetric method relative to control; method in brief: as §5
[9] = system: Brassica rapa subsp. oleifera; assay: Herbicidal activity against Brassica campestris L assessed as inhibition of rape root growth at 10 mg/l root growth incubated for 48 hrs relative to control; type: functional; method in brief: as §1
[10] = system: Phytophthora capsici; assay: Antifungal activity against Phytophthora capsici assessed as reduction in growth at 50 mg/l by mycelium growth rate method relative to control; type: functional; method in brief: as §2
[11] = system: Mythimna separata; assay: Insecticidal activity against Mythimna separata assessed as larval mortality at 600 mg/l by leaf-dip method; type: functional
[12] = system: Severe acute respiratory syndrome-related coronavirus; assay: Inhibition of SARS coronavirus M protease using AVLQSGFRKK as substrate at 20 uM by FRET assay relative to control
Method in brief: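 Purified SARS-CoV Mpro assayed by FRET. Protein, compound and substrate were preheated at 37 °C and oscillated. Fluorescence (ex 320/em 405 nm) was read every 5 s for 200 reads.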

[13] = system: Candida albicans; assay: Antifungal activity against Candida albicans isolate g5 grown in RPMI 1640 medium incubated for 24 hrs by microdilution method; type: functional; settings: isolate g5, 24 h; method in brief: as §4
[14] = system: Candida albicans; assay: Antifungal activity against Candida albicans SC5314 grown in RPMI 1640 medium incubated for 24 hrs by microdilution method; type: functional; settings: SC5314, 24 h; method in brief: as §4
[15] = system: Fusarium fujikuroi; assay: Antifungal activity against Gibberella fujikuroi assessed as reduction in growth at 50 mg/l by mycelium growth rate method relative to control; type: functional; method in brief: as §2
[16] = system: Candida albicans; assay: Antifungal activity against Candida albicans SC5314 grown in YNB medium incubated for 24 hrs by microdilution method; type: functional; settings: SC5314, 24 h; method in brief: as §4
[17] = system: Botryosphaeria berengeriana; assay: Antifungal activity against Physalospora pyricola assessed as reduction in growth at 50 mg/l by mycelium growth rate method relative to control; type: functional; method in brief: as §2
[18] = system: Colletotrichum; assay: Antifungal activity against Colletotrichum (W. anthracnose) assessed as reduction in growth at 50 mg/l by mycelium growth rate method relative to control; type: functional; method in brief: as §2
[19] = system: Arabidopsis thaliana; assay: Inhibition of Arabidopsis thaliana AHAS catalytic subunit using pyruvate as substrate at 100 uM measured after 30 mins by colorimetric method relative to control; method in brief: as §5
[20] = system: Candida albicans; assay: Inhibition of Candida albicans AHAS catalytic subunit at 10 uM using pyruvate as substrate measured after 30 mins by colorimetric method relative to control; method in brief: as §5
[21] = system: Candida albicans; assay: Antifungal activity against Candida albicans isolate 17 grown in YNB medium incubated for 24 hrs by microdilution method; type: functional; settings: isolate 17, 24 h; method in brief: as §4
[22] = system: Candida albicans; assay: Antifungal activity against Candida albicans isolate 17 grown in RPMI 1640 medium incubated for 24 hrs by microdilution method; type: functional; settings: isolate 17, 24 h; method in brief: as §4
[23] = system: Ceratobasidium cereale; assay: Antifungal activity against Rhizoctonia cerealis assessed as reduction in growth mycelium growth rate method relative to control; type: functional, organism-based
Method in brief: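 EC50 against R. cerealis derived from mycelium growth-rate inhibition over a concentration series, using a probit fit: Probit = m(log10[I] − log10[EC50]) + 5.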

| Structure (SMILES) | inhibition (INH) [1] | inhibition at 50 µg/mL [2] | inhibition at 50 µg/mL [3] | MIC [5] | inhibition [6] | inhibition at 500 µg/mL [7] | inhibition [8] | inhibition (INH) [9] | inhibition at 50 µg/mL [10] | inhibition [12] | MIC [13] | MIC [14] | inhibition at 50 µg/mL [15] | MIC [16] | inhibition at 50 µg/mL [17] | inhibition at 50 µg/mL [18] | inhibition [19] | inhibition [20] | MIC [21] | MIC [22] | also measured |
| --- | --- | --- | --- | --- | --- | --- | --- | --- | --- | --- | --- | --- | --- | --- | --- | --- | --- | --- | --- | --- | --- |
| COc1nc(OC)nc(Sc2ccc(C#N)cc2Br)n1 | 25% | 94% | 13.9% | > 100 µg/mL | 53.1% | 0% | 68.6% | 0% | 8.3% | 39.3% | > 100 µg/mL | > 100 µg/mL | 51.5% | > 100 µg/mL | 56.3% | 19% | 98.3% | 32.1% | > 100 µg/mL | > 100 µg/mL | inhibition [4]: inactive; mortality at 600 µg/mL [11]: 30%; EC50 [23]: 12.4 µg/mL (≈ 35.1 µM) |
| COc1cc(OC)nc(Sc2ccc(C(=O)O)cc2F)n1 | 82.2% | 91.7% | 83.3% | > 100 µg/mL | 40% | 46.5% | 91.7% | 48% | 58.3% | 26.8% | > 100 µg/mL | > 100 µg/mL | 48.5% | > 100 µg/mL | 50% | 40.5% | 100% | 81.7% | > 100 µg/mL | > 100 µg/mL | inhibition at 100 µg/mL [4]: 6.8%; mortality at 600 µg/mL [11]: 30%; EC50 [23]: 11.8 µg/mL (≈ 38 µM) |
| N#Cc1c(Cl)c(Cl)c(Cl)c(C#N)c1Cl [CHLOROTHALONIL] |  | 96.8% | 87.6% |  |  |  |  |  | 80.8% |  |  |  | 75.4% |  | 92.5% | 78.6% |  |  |  |  | EC50 [23]: 5.3 µg/mL (≈ 19.9 µM) |
| COc1cc(OC)nc(Sc2ccc(C(=O)O)cc2Br)n1 | 26.4% | 96.4% | 50% | 25 µg/mL (≈ 67.3 µM) | 48.9% | 0% | 94.6% | 0% | 42.7% | 0% | > 100 µg/mL | > 100 µg/mL | 39.4% | 25 µg/mL (≈ 67.3 µM) | 51.6% | 45.2% | 100% | 70.7% | 12.5 µg/mL (≈ 33.7 µM) | > 100 µg/mL | inhibition [4]: inactive; mortality at 600 µg/mL [11]: 50%; EC50 [23]: 11.4 µg/mL (≈ 30.7 µM) |
| COc1cc(OC)nc(Sc2ccc(Cl)cc2C(=O)O)n1 | 54.5% | 89.3% | 63.9% | > 100 µg/mL | 34% | 0% | 96.6% | 0% | 41.7% | 4.6% | > 100 µg/mL | > 100 µg/mL | 48.5% | > 100 µg/mL | 40.6% | 52.4% | 100% | 80.6% | > 100 µg/mL | > 100 µg/mL | inhibition [4]: inactive; mortality at 600 µg/mL [11]: 5%; EC50 [23]: 14.1 µg/mL (≈ 43.2 µM) |
| COc1cc(OC)nc(Sc2ccc(C(=O)O)cc2Cl)n1 | 73.4% | 89.3% | 83.3% | > 100 µg/mL | 31.4% | 0% | 85% | 30.6% | 41.7% | 0% | > 100 µg/mL | > 100 µg/mL | 60.6% | > 100 µg/mL | 76.6% | 28.6% | 100% | 62.3% | > 100 µg/mL | > 100 µg/mL | inhibition [4]: inactive; mortality at 600 µg/mL [11]: 50%; EC50 [23]: 9.2 µg/mL (≈ 28.2 µM) |
| COc1nc(OC)nc(Oc2cccc(I)c2)n1 | 88.1% | 90.5% | 66.7% | > 100 µg/mL | 8.9% | 17.1% | 29.4% | 80.2% | 33.3% | 0% | > 100 µg/mL | > 100 µg/mL | 6.1% | > 100 µg/mL | 59.4% | 23.8% | 84.7% | 0% | > 100 µg/mL | > 100 µg/mL | inhibition [4]: inactive; EC50 [23]: 10.9 µg/mL (≈ 30.4 µM) |
| COc1nc(OC)nc(Sc2ccc(F)cc2C(=O)O)n1 | 33.3% | 57.1% | 55.6% | > 100 µg/mL | 3.3% | 0% | 77.6% | 1.6% | 16.7% | 94.5% | > 100 µg/mL | > 100 µg/mL | 30.3% | > 100 µg/mL | 45.3% | 19% | 68.6% | 56.1% | 50 µg/mL (≈ 161 µM) | 100 µg/mL (≈ 321 µM) | inhibition [4]: inactive; mortality at 600 µg/mL [11]: 80% |
| COc1nc(OC)nc(Sc2ccc(C#N)cc2Cl)n1 | 60.3% | 54.8% | 36.1% | > 100 µg/mL | 43.2% | 29.6% | 73.6% | 28.4% | 8.3% | 12.8% | > 100 µg/mL | > 100 µg/mL | 42.4% | > 100 µg/mL | 60.9% | 33.3% | 89.6% | 65.4% | > 100 µg/mL | > 100 µg/mL | inhibition [4]: inactive; mortality at 600 µg/mL [11]: 30% |
